What all share (assay type): functional, organism-based
The species named for assay [1] is Homo sapiens. Kind of assay: Inhibitory activity against arachidonic acid-induced platelet aggregation at a concentration of 100 uM was determined. Summed up: (§1)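 Platelets preincubated with test compound, aspirin or DMSO (0.5%, control) at 37 °C for 3 min, then aggregation inducer added (arachidonic acid, collagen, PAF or thrombin). IC50 values given as means ± S.E. (n=3).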

For assay [2], the species on record is Homo sapiens. Briefly: Antiplatelet aggregation (thrombin-induced) activity at a concentration of 0.1 U. Summed up: as §1
For assay [3], the species on record is Homo sapiens. Kind of assay: Antiplatelet aggregation (platelet activating factor-induced) activity at a concentration of 2 ng/mL. Summed up:
as §1

The species named for assay [4] is Homo sapiens. Briefly: Antiplatelet aggregation (collagen-induced) activity at a concentration of 10 ug/mL. An outline of the steps:
as §1

The IC50 is the concentration that inhibits the measured activity by half. The low end stands for inhibition by little substance, the high end for a need for much substance.

Regarding `COc1cc2c(cc1OC)C1=C(c3ccc(Cl)cc3)C(=O)C(=O)N1CC2`, the IC50 in assay [1] is 52.8 µM; in assay [2], greater than 100 µM; in assay [3] it was 84.8 µM; in assay [4], 30 µM.

As to `COc1cc2c(cc1OC)C1=C(c3ccccc3Cl)C(=O)C(=O)N1CC2`, the IC50 in assay [1] was 78.3 µM; in assay [2], greater than 100 µM; in assay [3], greater than 100 µM; in assay [4], 44.9 µM.

Consider `COc1cc2c(cc1OC)C1=C(c3ccc(Br)cc3)C(=O)C(=O)N1CC2`, for which the half-inhibitory concentration (IC50) in assay [1] is 72.7 µM; in assay [2] it was greater than 100 µM; in assay [3], greater than 100 µM; in assay [4] it was 29.8 µM.

`COc1cc2c(cc1OC)C1=C(c3ccccc3Br)C(=O)C(=O)N1CC2`: the IC50 in assay [1] is greater than 100 µM; in assay [2], greater than 100 µM; in assay [3] it was greater than 100 µM; in assay [4] it was 39.8 µM.

Regarding `COc1cc2c(cc1OC)C1=C(c3cccc(Br)c3)C(=O)C(=O)N1CC2`, the IC50 is 45.5 µM in assay [1], greater than 100 µM in assay [2], greater than 100 µM in assay [3] and 23.3 µM in assay [4].

In the case of `COc1cc2c(cc1OC)C1=C(c3cccc(Cl)c3)C(=O)C(=O)N1CC2`, the IC50 in assay [1] is 53.8 µM; in assay [2], greater than 100 µM; in assay [3], greater than 100 µM; in assay [4] it was 37.5 µM.

Take `COc1cccc(C2=C3c4cc(OC)c(OC)cc4CCN3C(=O)C2=O)c1`: the IC50 was 21 µM in assay [1], greater than 100 µM in assay [2], greater than 100 µM in assay [3] and 6.1 µM in assay [4].

For the molecule `COc1ccc(C2=C3c4cc(OC)c(OC)cc4CCN3C(=O)C2=O)cc1`, the IC50 in assay [1] was determined as 15.2 µM; in assay [2], 30.7 µM; in assay [3], 33.2 µM; in assay [4], 9.15 µM.

Turning to `COc1cc2c(cc1OC)C1=C(c3ccccc3OC)C(=O)C(=O)N1CC2`, the IC50 was 65.5 µM in assay [1], greater than 100 µM in assay [2], greater than 100 µM in assay [3] and 35.8 µM in assay [4].

Turning to `CC(=O)Oc1ccccc1C(=O)O` [ASPIRIN], the concentration for half-maximal inhibition (IC50) in assay [1] was 44.6 µM; in assay [2], greater than 100 µM; in assay [3], greater than 100 µM; in assay [4] it was 22.4 µM.

The record behind these values is ChEMBL document CHEMBL1145762, “Antiplatelet activity of synthetic pyrrolo-benzylisoquinolines” (Bioorg Med Chem Lett, 2003).
